In ChEMBL document CHEMBL2150901, “Synthesis and biological activity of tricyclic cycloalkylimidazo-, pyrimido- and diazepinopurinediones” (Eur J Med Chem, 2011):
Calls of active or inactive are those of the source. No cut-off for these calls is given here.

Assays:
Mus musculus [1] = experiment: Neurotoxicity in F1 albino mouse assessed as minimal motor impairment at 300 mg/kg, ip after 1 hr by rotorod test; assay type: toxicity, organism-based; design: dose 300 mg/kg, route intraperitoneal; conditions: in vivo
How it was run: (§1)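 Male albino F-1 mice (18–25 g), groups of 1–5 (rotorod 2–8). Compound given ip as a suspension in 0.5% methylcellulose at 30, 100 and 300 mg/kg. Seizures by maximal electroshock or subcutaneous pentylenetetrazole; neurotoxicity by rotorod. Read at 0.5 and 4 h, with some at 0.25, 1 and 2 h. Value is the minimum active dose, with protected (or toxic)/tested animals.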

Adenosine receptor A2a [2] = target: T1, Adenosine receptor A2a (Homo sapiens, UniProt P29274); experiment: Displacement of [3H]MSX-2 from human recombinant adenosine A2A receptor expressed in CHO cells; assay type: cell-based
T1 sequence (P29274 whole entry): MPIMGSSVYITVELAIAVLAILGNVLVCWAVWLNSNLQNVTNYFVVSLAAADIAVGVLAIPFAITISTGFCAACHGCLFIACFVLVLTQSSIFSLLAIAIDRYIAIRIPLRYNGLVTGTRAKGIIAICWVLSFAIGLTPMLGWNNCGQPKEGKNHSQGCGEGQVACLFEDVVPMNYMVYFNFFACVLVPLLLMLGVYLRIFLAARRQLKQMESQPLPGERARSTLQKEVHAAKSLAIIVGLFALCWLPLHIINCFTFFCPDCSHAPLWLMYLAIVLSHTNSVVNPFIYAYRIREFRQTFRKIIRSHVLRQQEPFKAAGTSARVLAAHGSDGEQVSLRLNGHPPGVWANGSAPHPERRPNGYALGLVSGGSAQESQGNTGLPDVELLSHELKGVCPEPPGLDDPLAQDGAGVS

Adenosine receptor A2a [3] = target: Adenosine receptor A2a (Rattus norvegicus, UniProt P30543); experiment: Displacement of [3H]MSX-2 from adenosine A2A receptor in rat brain striatal membrane; assay type: cell membranes
Chain of Adenosine receptor A2a (Rattus norvegicus, UniProt P30543) (P30543 whole entry): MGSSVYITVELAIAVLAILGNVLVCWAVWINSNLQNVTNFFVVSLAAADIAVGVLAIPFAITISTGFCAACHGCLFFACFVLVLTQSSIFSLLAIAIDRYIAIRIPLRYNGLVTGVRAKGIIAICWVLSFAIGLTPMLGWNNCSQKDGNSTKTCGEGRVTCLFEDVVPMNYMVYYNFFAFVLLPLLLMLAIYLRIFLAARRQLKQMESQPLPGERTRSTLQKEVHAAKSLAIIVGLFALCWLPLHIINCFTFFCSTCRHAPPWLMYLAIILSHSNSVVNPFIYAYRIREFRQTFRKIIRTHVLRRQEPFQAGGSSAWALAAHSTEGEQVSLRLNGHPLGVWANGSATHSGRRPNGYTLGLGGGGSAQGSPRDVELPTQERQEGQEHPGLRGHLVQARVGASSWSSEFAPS

Mus musculus [4] = experiment: Anticonvulsant activity in F1 albino mouse assessed as protection against maximal electroshock-induced seizures at 300 mg/kg, ip after 4 hrs; assay type: functional, organism-based; design: dose 300 mg/kg; how it was run: as §1
Mus musculus [5] = experiment: Anticonvulsant activity in F1 albino mouse assessed as protection against maximal electroshock-induced seizures at 300 mg/kg, ip after 0.25 hrs; assay type: functional, organism-based; design: dose 300 mg/kg; how it was run: as §1
Mus musculus [6] = experiment: Neurotoxicity in F1 albino mouse assessed as minimal motor impairment at 300 mg/kg, ip after 0.25 hrs by rotorod test; assay type: toxicity, organism-based; design: dose 300 mg/kg, route intraperitoneal; conditions: in vivo; how it was run: as §1
Mus musculus [7] = experiment: Anticonvulsant activity in F1 albino mouse assessed as protection against subcutaneous pentylenetetrazole-induced seizures at 300 mg/kg, ip after 1 hr; assay type: functional, organism-based; design: dose 300 mg/kg; how it was run: as §1
CHO = experiment: Selectivity ratio of Ki for human recombinant adenosine A2A receptor expressed in CHO cells to Ki for adenosine A2A receptor in rat brain striatal membrane; assay type: cell-based
How it was run: (§2)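 Ki ratios from radioligand competition binding. Rat A1 used brain cortical membranes and rat A2A used brain striatal membranes. Human A1 and A2A used membranes of CHO cells expressing the receptors. A1 radioligand [³H]CCPA; A2A radioligand [³H]MSX-2. Potent compounds were tested at 6–7 concentrations spanning 3 orders of magnitude.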

Adenosine receptor A1 [8] = target: T2, Adenosine receptor A1 (Rattus norvegicus, UniProt P25099); experiment: Displacement of [3H]CCPA from adenosine A1 receptor in rat brain cortical membrane; assay type: cell membranes
T2 sequence (P25099 whole entry): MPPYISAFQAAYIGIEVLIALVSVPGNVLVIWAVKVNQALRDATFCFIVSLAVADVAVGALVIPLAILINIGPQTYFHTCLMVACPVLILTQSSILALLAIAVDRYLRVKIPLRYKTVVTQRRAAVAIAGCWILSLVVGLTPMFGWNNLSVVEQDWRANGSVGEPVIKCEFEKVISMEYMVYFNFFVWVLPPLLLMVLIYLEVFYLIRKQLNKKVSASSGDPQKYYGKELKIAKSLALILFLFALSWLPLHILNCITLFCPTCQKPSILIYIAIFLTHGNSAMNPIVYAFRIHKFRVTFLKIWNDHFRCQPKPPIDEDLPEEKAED

Mus musculus [9] = experiment: Anticonvulsant activity in F1 albino mouse assessed as protection against subcutaneous pentylenetetrazole-induced seizures at 300 mg/kg, ip after 0.5 hrs; assay type: functional, organism-based; design: dose 300 mg/kg; how it was run: as §1
Adenosine receptor A3 = target: T3, Adenosine receptor A3 (Homo sapiens, UniProt P0DMS8); experiment: Displacement of [3H]PSB-11 from human recombinant adenosine A3 receptor expressed in CHO cells; assay type: cell-based
T3 sequence (P0DMS8 whole entry): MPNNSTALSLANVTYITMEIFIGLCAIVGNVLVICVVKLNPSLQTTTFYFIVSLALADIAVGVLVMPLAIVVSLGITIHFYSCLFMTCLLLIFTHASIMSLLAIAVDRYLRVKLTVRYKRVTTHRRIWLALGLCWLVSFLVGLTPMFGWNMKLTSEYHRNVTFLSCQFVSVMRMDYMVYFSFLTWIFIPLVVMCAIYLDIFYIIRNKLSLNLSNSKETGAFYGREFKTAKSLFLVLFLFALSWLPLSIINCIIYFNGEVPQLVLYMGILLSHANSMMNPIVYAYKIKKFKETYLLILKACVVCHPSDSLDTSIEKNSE

Mus musculus [10] = experiment: Anticonvulsant activity in F1 albino mouse assessed as protection against maximal electroshock-induced seizures at 300 mg/kg, ip after 1 hr; assay type: functional, organism-based; design: dose 300 mg/kg; how it was run: as §1
Rattus norvegicus = species on record: Rattus norvegicus; experiment: Selectivity ratio of Ki for adenosine A1 receptor in rat brain cortical membrane to Ki for adenosine A2A receptor in rat brain striatal membrane; assay type: cell membranes; how it was run: as §2
Mus musculus [11] = experiment: Anticonvulsant activity in F1 albino mouse assessed as protection against maximal electroshock-induced seizures at 300 mg/kg, ip after 0.5 hrs; assay type: functional, organism-based; design: dose 300 mg/kg; how it was run: as §1
Mus musculus [12] = experiment: Anticonvulsant activity in F1 albino mouse assessed as protection against subcutaneous pentylenetetrazole-induced seizures at 300 mg/kg, ip after 0.25 hrs; assay type: functional, organism-based; design: dose 300 mg/kg; how it was run: as §1
Mus musculus [13] = experiment: Neurotoxicity in F1 albino mouse assessed as minimal motor impairment at 100 mg/kg, ip after 0.5 hrs by rotorod test; assay type: toxicity, organism-based; design: dose 100 mg/kg, route intraperitoneal; conditions: in vivo; how it was run: as §1
[14] = target: T4, Adenosine receptor A2b (Homo sapiens) (UniProt P29275); experiment: Displacement of [3H]ZM241385 from human adenosine A2B receptor expressed in CHO cells at 10 uM; assay type: cell-based
T4 sequence (whole entry): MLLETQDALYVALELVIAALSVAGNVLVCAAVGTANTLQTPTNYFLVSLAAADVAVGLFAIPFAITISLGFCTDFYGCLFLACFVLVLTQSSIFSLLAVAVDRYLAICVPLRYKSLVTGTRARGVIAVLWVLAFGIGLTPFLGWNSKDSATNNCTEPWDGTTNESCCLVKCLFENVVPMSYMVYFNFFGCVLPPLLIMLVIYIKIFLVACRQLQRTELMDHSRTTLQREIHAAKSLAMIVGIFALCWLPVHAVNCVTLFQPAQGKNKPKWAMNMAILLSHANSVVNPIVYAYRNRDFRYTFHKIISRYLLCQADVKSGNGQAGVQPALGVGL
How it was run: (§3)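 CHO cell membranes expressing the human receptor. Radioligands: A1 [3H]CCPA; A2B [3H]ZM241385 or [3H]PSB-603; A3 [3H]PSB-11. […] Potent compounds run at 6–7 concentrations spanning 3 orders of magnitude; Ki ± SEM.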

Adenosine receptor A2b = target: T5, Adenosine receptor A2b (Homo sapiens, UniProt P29275); experiment: Displacement of [3H]ZM241385 from human adenosine A2B receptor expressed in CHO cells; assay type: cell-based
T5 sequence (P29275 whole entry): T4 sequence (whole entry)

[15] = target: T6, Adenosine receptor A3 (Homo sapiens) (UniProt P0DMS8); experiment: Displacement of [3H]PSB-11 from human recombinant adenosine A3 receptor expressed in CHO cells at 10 uM; assay type: cell-based; how it was run: as §3
T6 sequence (whole entry): T3 sequence (P0DMS8 whole entry)

[16] = target: T7, Adenosine receptor A1 (Homo sapiens) (UniProt P30542); experiment: Displacement of [3H]CCPA from human recombinant adenosine A1 receptor expressed in CHO cells at 10 uM; assay type: cell-based; how it was run: as §3
T7 sequence (whole entry): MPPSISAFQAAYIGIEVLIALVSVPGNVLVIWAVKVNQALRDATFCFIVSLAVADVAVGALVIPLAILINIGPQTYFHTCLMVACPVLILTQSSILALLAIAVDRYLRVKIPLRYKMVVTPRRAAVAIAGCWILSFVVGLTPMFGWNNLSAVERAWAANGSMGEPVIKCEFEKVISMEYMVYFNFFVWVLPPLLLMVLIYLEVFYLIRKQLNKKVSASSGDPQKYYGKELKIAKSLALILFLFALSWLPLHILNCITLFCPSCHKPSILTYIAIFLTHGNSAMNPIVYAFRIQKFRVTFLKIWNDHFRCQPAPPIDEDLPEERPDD

Mus musculus [17] = experiment: Anticonvulsant activity in F1 albino mouse assessed as protection against subcutaneous pentylenetetrazole-induced seizures at 300 mg/kg, ip after 4 hrs; assay type: functional, organism-based; design: dose 300 mg/kg; how it was run: as §1
[18] = target: T8, Adenosine receptor A1 (Rattus norvegicus) (UniProt P25099); experiment: Displacement of [3H]CCPA from adenosine A1 receptor in rat brain cortical membrane at 25 uM; assay type: cell membranes
T8 sequence (whole entry): T2 sequence (P25099 whole entry)

Mus musculus [19] = experiment: Neurotoxicity in F1 albino mouse assessed as minimal motor impairment at 300 mg/kg, ip after 4 hrs by rotorod test; assay type: toxicity, organism-based; design: dose 300 mg/kg, route intraperitoneal; conditions: in vivo; how it was run: as §1
Adenosine receptor A1 [20] = target: T9, Adenosine receptor A1 (Homo sapiens, UniProt P30542); experiment: Displacement of [3H]CCPA from human recombinant adenosine A1 receptor expressed in CHO cells; assay type: cell-based
T9 sequence (P30542 whole entry): T7 sequence (whole entry)

Mus musculus [21] = experiment: Neurotoxicity in F1 albino mouse assessed as minimal motor impairment at 300 mg/kg, ip after 0.5 hrs by rotorod test; assay type: toxicity, organism-based; design: dose 300 mg/kg, route intraperitoneal; conditions: in vivo; how it was run: as §1
Adenosine receptor A2a [22] = target: T1, Adenosine receptor A2a; conditions: CHO, 10 uM

SMILES | Activity (Mus musculus [1]) | Ki (Adenosine receptor A2a [2]) [µM] | Ki (Adenosine receptor A2a [3]) [µM] | Activity (Mus musculus [4]) | Activity (Mus musculus [5]) | Activity (Mus musculus [6]) | Activity (Mus musculus [7]) | Ki (Adenosine receptor A1 [8]) [µM] | Activity (Mus musculus [9]) | Ki (Adenosine receptor A3) [µM] | Activity (Mus musculus [10]) | Ratio Ki (Rattus norvegicus) | Activity (Mus musculus [11]) | Activity (Mus musculus [12]) | Activity (Mus musculus [13]) | inhibition [14] [%] | Ki (Adenosine receptor A2b) [µM] | inhibition [15] [%] | Activity (Mus musculus [17]) | Activity (Mus musculus [19]) | further results
Cn1c(=O)c2c(nc3n2CCCN3C2CCCCCCC2)n(C)c1=O | Non-toxic | 1.53 | 0.57 | inactive | inactive | Non-toxic | inactive | ≥ 25 | Active | > 10 | inactive | > 44 | inactive | inactive | Non-toxic | 32 | > 10 | 52 | inactive | Non-toxic | Ratio Ki (CHO): 3; inhibition [16]: 17%; inhibition [18]: 33%; Ki (Adenosine receptor A1 [20]): > 10 µM
Cn1c(=O)c2c(nc3n2CCN3C2CCC(O)CC2)n(C)c1=O (mixture of isomers) | Non-toxic | 3.27 | 4.48 | inactive | inactive | Non-toxic | inactive | > 25 | inactive | > 10 | inactive | > 6 | inactive | inactive | – | 24 | > 10 | 0 | inactive | Non-toxic | Activity (Mus musculus [21]): Non-toxic; inhibition [16]: 7%; inhibition [18]: 4%; Ki (Adenosine receptor A1 [20]): > 10 µM
CC(=O)OC1CCC(N2CCCCn3c2nc2c3c(=O)n(C)c(=O)n2C)CC1 (mixture of isomers) | Non-toxic | > 10 | 1.74 | inactive | inactive | Non-toxic | inactive | 4.87 | Active | > 10 | inactive | 3 | inactive | inactive | Non-toxic | 29 | > 10 | 28 | inactive | Non-toxic | Ratio Ki (CHO): 5; inhibition [16]: 16%; inhibition (Adenosine receptor A2a [22]): 8%; Ki (Adenosine receptor A1 [20]): > 10 µM
Cn1c(=O)c2c(nc3n2CCCCN3C2CCC(O)CC2)n(C)c1=O (mixture of isomers) | Non-toxic | – | 3.81 | inactive | inactive | Non-toxic | inactive | ≥ 25 | Active | – | inactive | 7 | inactive | inactive | Non-toxic | – | – | – | inactive | Non-toxic | inhibition [18]: 44%
